Measurements published in ChEMBL document CHEMBL4622873, “Chlorosphaerolactylates A-D: Natural Lactylates of Chlorinated Fatty Acids Isolated from the Cyanobacterium Sphaerospermopsis sp. LEGE 00249” (2020).
In brackets after ≈: the same amount, converted by molar mass.

Legend:
Assay type in all cases: functional
Staphylococcus hominis = experiment: Antibiofilm activity against coagulase-negative Staphylococcus hominis FI31 incubated for 48 hrs by crystal violet staining-based method
Summary of the method: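 Strain FI31 is a clinical isolate recovered from an infected prosthesis. Media and solutions were made in ultrapure deionized water and sterilized by autoclaving at 121 °C for 15 min.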

Staphylococcus aureus = experiment: Bactericidal activity against Staphylococcus aureus spa type t1333/S54F9 by CLSI-based broth microdilution method
Summary of the method: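 S. aureus clinical isolate S54F9, revived on Mueller-Hinton agar at 37 °C from 25% (v/v) glycerol stocks held at -20 °C, then kept at 4 °C. Broth microdilution susceptibility test in 96-well plates, after which the upper wells were subcultured onto solid MSA agar to read the bactericidal endpoint.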

Candida parapsilosis = experiment: Fungicidal activity against Candida parapsilosis SMI416 by CLSI-based broth microdilution method; conditions: Lodderomyces parapsilosis
Summary of the method: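 C. parapsilosis SMI416, a clinical isolate from a bloodstream infection, revived on Mueller-Hinton agar at 37 °C from 25% (v/v) glycerol stocks held at -20 °C, then maintained at 4 °C. Media and solutions were made in ultrapure water and autoclaved at 121 °C for 15 min.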

Row | Compound | MBIC50 (Staphylococcus hominis) | MBC (Staphylococcus aureus) | MFC (Candida parapsilosis)
1 | C[C@H](OC(=O)CCCCC(Cl)CCCCCCCl)C(=O)O (some centres not stated) | 0.5 to 1.1 mM | 2.7 to 6 mM (≈ 921 to 2050 µg/mL) | 2.7 to 6 mM (≈ 921 to 2050 µg/mL)
2 | CC(OC(=O)CCCCC(Cl)CCCCCC(Cl)Cl)C(=O)O (configuration not stated) | 0.5 to 1.1 mM | 2.7 to 6 mM (≈ 1010 to 2250 µg/mL) | 2.7 to 6 mM (≈ 1010 to 2250 µg/mL)
3 | CC(OC(=O)CCCCCCCCCCCCl)C(=O)O (configuration not stated) | 0.5 to 1.1 mM | 2.7 to 6 mM (≈ 828 to 1840 µg/mL) | 2.7 to 6 mM (≈ 828 to 1840 µg/mL)
4 | CCCCCCC(Cl)CCCCC(=O)OC(C)C(=O)O (configuration not stated) | 0.5 to 1.1 mM | 2.7 to 6 mM (≈ 828 to 1840 µg/mL) | 2.7 to 6 mM (≈ 828 to 1840 µg/mL)
